Laboratory results reported in ChEMBL document CHEMBL1821659, “N-Benzyl-3-sulfonamidopyrrolidines are a New Class of Bacterial DNA Gyrase Inhibitors” (ACS Med Chem Lett, 2011).
≈ marks a conversion by molar mass, not a printed value. Calls of active or inactive are those of the source. No cut-off for these calls is given here.

Key:
[1] = test system: Enterococcus faecalis; assay: Antimicrobial activity against Enterococcus faecalis 1131 in presence of reserpine after 14 hrs; assay type: functional, organism-based
[2] = test system: Enterococcus faecalis; assay: Antimicrobial activity against Enterococcus faecalis 1131 after 14 hrs; assay type: functional, organism-based
[3] = test system: Staphylococcus aureus; assay: Antimicrobial activity against Staphylococcus aureus FRI 100 in presence of reserpine after 14 hrs; assay type: functional, organism-based
[4] = test system: Nucleic Acid; assay: Induction of DNA damage at Escherichia coli supercoiled pUC19 bound to DNA gyrase assessed as dsDNA breaks in the absence of ATP at =<3.3 mM after 1 hrs by agarose gel electrophoresis; assay type: nucleic-acid assay
[5] = test system: Escherichia coli; assay: Antimicrobial activity against Escherichia coli BW25113 delta tolC after 14 hrs by microdilution method; assay type: functional
Outline: (§1)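 MIC determined in the E. coli BW25113 ΔtolC drug-pump knockout, which lacks a functional AcrAB-TolC multidrug efflux pump. The pump inhibitor was applied only to the wild-type strains.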

[6] = test system: Escherichia coli; assay: Antimicrobial activity against Escherichia coli BW25113 delta tolC after 14 hrs by macrodilution method; assay type: functional; outline: as §1
[7] = Inhibition of Escherichia coli DNA gyrase assessed as DNA supercoiling using pUC19 as substrate after 30 mins by agarose gel electrophoresis
Outline: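 Gel-based supercoiling assay on pUC19. Supercoiled, linear and relaxed pUC19 were run as marker lanes. Test compounds were applied at a range of μM concentrations.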

[8] = test system: Escherichia coli; assay: Antimicrobial activity against Escherichia coli BW25113 after 14 hrs by macrodilution method in presence of efflux pump inhibitor 60 uM MC-207,110; assay type: functional; details: BW25113, 14 h
Outline: (§2)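 Run on wild-type strains, with 60 μM of the efflux pump inhibitor MC-207,110 added to potentiate compound activity.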

[9] = test system: Salmonella enterica; assay: Antimicrobial activity against Salmonella enterica ATCC 19585 after 14 hrs by macrodilution method in presence of efflux pump inhibitor 60 uM MC-207,110; assay type: functional; details: ATCC 19585, 14 h; outline: as §2
[10] = test system: Salmonella enterica; assay: Antimicrobial activity against Salmonella enterica ATCC 19585 after 14 hrs by microdilution method in presence of efflux pump inhibitor 60 uM MC-207,110; assay type: functional; details: ATCC 19585, 14 h
[11] = test system: Pseudomonas aeruginosa; assay: Antimicrobial activity against Pseudomonas aeruginosa K after 16 hrs by macrodilution method in presence of efflux pump inhibitor 60 uM MC-207,110; assay type: functional; outline: as §2
[12] = test system: Streptococcus pneumoniae; assay: Antimicrobial activity against Streptococcus pneumoniae ATCC 10813 after 24 hrs by macrodilution method; assay type: functional; details: ATCC 10813, 24 h
[13] = test system: Staphylococcus aureus; assay: Antimicrobial activity against Staphylococcus aureus FRI 100 after 14 hrs by macrodilution method; assay type: functional; details: FRI 100, 14 h
[14] = test system: Escherichia coli; assay: Antimicrobial activity against Escherichia coli BW25113 after 14 hrs by microdilution method in presence of efflux pump inhibitor 60 uM MC-207,110; assay type: functional; details: BW25113, 14 h
[15] = test system: Pseudomonas aeruginosa; assay: Antimicrobial activity against Pseudomonas aeruginosa K after 16 hrs by microdilution method in presence of efflux pump inhibitor 60 uM MC-207,110; assay type: functional
[16] = test system: Enterococcus faecalis; assay: Antimicrobial activity against Enterococcus faecalis 1131 after 14 hrs by macrodilution method; assay type: functional; details: Enterococcus faecalis, 1131, 14 h
[17] = test system: Streptococcus pneumoniae; assay: Antimicrobial activity against Streptococcus pneumoniae ATCC 10813 after 24 hrs by microdilution method; assay type: functional; details: ATCC 10813, 24 h

Structure (SMILES)	Activity [1]	Activity [2]	Activity [3]	Activity [4]	MIC [5] [µM]	MIC [6] [µM]	IC50 [7] [µM]	MIC [8] [µM]	MIC [9] [µM]	MIC [10] [µM]	MIC [11] [µM]	MIC [12] [µM]	MIC [13] [µM]	MIC [14] [µM]	MIC [15] [µM]	MIC [16] [µM]	MIC [17] [µM]
Cc1ccc(F)cc1S(=O)(=O)NC1CCN(Cc2ccc(OC(C)C)cc2)C1 (stereo not drawn)	inactive	inactive	inactive	inactive	–	–	–	–	–	–	–	–	–	–	–	–	–
Cc1ccc(F)cc1S(=O)(=O)N[C@H]1CCN(Cc2ccc(OC(C)C)cc2)C1	–	–	–	–	140 (≈ 56.9 µg/mL)	140 (≈ 56.9 µg/mL)	40.8	–	–	–	–	–	–	–	–	–	–
Cc1ccc(F)cc1S(=O)(=O)NC1CCN(Cc2ccc(CC(C)C)cc2)C1 (stereo not drawn) [GYRAMIDE B]	inactive	inactive	inactive	–	–	5 (≈ 2.02 µg/mL)	0.7	40	20	20	40	20 (≈ 8.09 µg/mL)	80 (≈ 32.4 µg/mL)	40	40	> 160	–
Cc1ccc(F)cc1S(=O)(=O)N[C@@H]1CCN(Cc2ccc(OC(C)C)cc2)C1	–	–	–	–	–	10 (≈ 4.07 µg/mL)	3.3	40	80	80	80	160 (≈ 65 µg/mL)	> 160	40	80	> 160	160 (≈ 65 µg/mL)
Cc1ccc(F)cc1S(=O)(=O)NC1CCN(Cc2ccc(-c3ccccc3)cc2)C1 (stereo not drawn) [GYRAMIDE C]	inactive	inactive	inactive	–	2.5 (≈ 1.06 µg/mL)	2.5 (≈ 1.06 µg/mL)	1.1	20	10	10	20	10 (≈ 4.25 µg/mL)	20 (≈ 8.49 µg/mL)	20	20	> 160	–
